Bioassay records (PubChem BioAssay)
Most compounds without a hit are left out; they make up all but 5.6% or so of the library.
MPTP inh – inhibitors of mitochondrial permeability transition pore | isolated mouse mitochondria, Ca2+ swelling absorbance, 30 min | inhibition, % at 10 µM | 360,000 tested, 1.4% active;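 active = inhibition of 50% or more, scaled per plate between neutral and stimulator controls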
CHOP inh – CHOP inhibition in unfolded protein response. inhibition, % at 10 µM. 220,000 tested, 3.8% active. AID 2732. CHO-K1 CHOP-promoter luciferase, tunicamycin-induced, 15-18 h;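 active = compounds that reduced the stress-induced luciferase reporter signal by more than about 70% of percent inhibition, limit read from the data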
aDG glyco up – alpha-DG glycosylation activation. 360,000 tested, 0.22% active. Pro5-aDG cells, alpha-DG glycosylation AlphaScreen (IIH6); 0% Pro5, 100% B10-LARGE cell signal. activation, % at 10 µM;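 active = activation of at least 8% versus controls, or a plate z-score of at least 8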;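 also: Pro5 are CHO cells carrying HIG-tagged alpha-DG that lacks glycosylation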
NR3A LBD binder – NR3A (human) ligand-binding domain modulation; 340,000 tested, 2.5% active; NR3A LBD differential scanning fluorimetry, Tm shift; 0% = protein alone, 100% = glycine-bound protein; Tm shift relative to glycine control, % at 25 µM;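 active = melting temperature shift of at least 10% of the positive control shift, at one fixed dose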
UPR CHOP act – apoptotic UPR (CHOP) activation; CHO-CHOP luciferase reporter, luminescence; percent of tunicamycin response over DMSO baseline; activation, % at 10 µM; 330,000 tested, 0.34% active; AID 449763;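 active = at 10 µM dose, activation of 40% or more, normalized to positive control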
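Test system: CHO-CHOP cells, stable luciferase reporter of PERK-eIF2a-CHOP signalling | Quantity: 500 CHO-CHOP cells per well | Buffer or medium: F12 plus 10% serum | Compound dosing: 10 µM single point, 0.5% DMSO | Schedule: 6 h compound treatment, 37 °C | Signal: Luciferase luminescence | Control set: Tunicamycin high control, DMSO low control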
UPR XBP1 act – adaptive UPR (XBP1) activation; activation, % at 20 µM; 330,000 tested, 0.33% active; CHO-XBP1 luciferase reporter, IRE1-XBP1 UPR activation, luminescence; percent of tunicamycin response, DMSO as zero;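 active = versus positive control, 20 µM dose yields 30% or more activation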
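Material: CHO-XBP1 cells stably carrying IRE1-XBP1-driven luciferase reporter | Medium: F12 with 10% serum | Compound dosing: 20 µM single concentration, DMSO 1% | Incubation: Overnight seeding at 37 °C, 6 h compound treatment at 37 °C | Detection: Steady-Glo luminescence read | Read-out basis: % activation of reporter signal versus tunicamycin and DMSO controls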
Numbers stand for hits.

What do the screens show for `O=C(Nc1nnc(-c2ccco2)s1)c1ccccc1`?
MPTP inh: inactive; CHOP inh: inactive; aDG glyco up: inactive; NR3A LBD binder: inactive; UPR CHOP act: inactive; UPR XBP1 act: inactive

What do the screens show for `Cc1nccn1-c1cc(C(C)(C)C)nc2c(-c3ccccc3)cnn12`?
MPTP inh: inactive; CHOP inh: 80; aDG glyco up: inactive; NR3A LBD binder: inactive; UPR CHOP act: inactive; UPR XBP1 act: inactive

Results for O=C(CNC(=O)c1ccc(F)cc1)NCc1ccc(S(=O)(=O)N2CCOCC2)cc1 ?
MPTP inh: inactive; aDG glyco up: inactive; NR3A LBD binder: inactive; UPR CHOP act: inactive; UPR XBP1 act: inactive

Results for COc1ccccc1CNC(=O)CN1C(=O)NC2(CCCC2)C1=O ?
MPTP inh: inactive; aDG glyco up: inactive; NR3A LBD binder: inactive; UPR CHOP act: inactive; UPR XBP1 act: inactive

What do the screens show for `Cc1ccccc1-n1c(SCC(=O)N/N=C/c2c(C)nn(-c3ccccc3)c2C)nc2ccccc2c1=O`?
MPTP inh: inactive; CHOP inh: inactive; aDG glyco up: inactive; NR3A LBD binder: 20; UPR CHOP act: inactive; UPR XBP1 act: inactive

How did COC(=O)c1cc(Cl)c(NC(=O)c2ccc(C(C)(C)C)cc2)cc1OC do in these assays?
MPTP inh: inactive; CHOP inh: 89; aDG glyco up: inactive; NR3A LBD binder: inactive; UPR CHOP act: inactive; UPR XBP1 act: inactive

Results for CC(=O)NC(c1ccc([N+](=O)[O-])cc1)c1c(O)ccc2ccccc12 (stereo not given) ?
MPTP inh: inactive; CHOP inh: inactive; aDG glyco up: inactive; NR3A LBD binder: inactive; UPR CHOP act: inactive; UPR XBP1 act: inactive

How did O=C(Nc1ccccc1)c1nnsc1S(=O)c1ccc(Cl)cc1 (stereo not given) do in these assays?
MPTP inh: inactive; CHOP inh: 75.1; aDG glyco up: inactive; NR3A LBD binder: inactive; UPR CHOP act: inactive; UPR XBP1 act: inactive

How did Cn1c(-c2ccccc2)cc(=O)n1-c1ccccc1 do in these assays?
MPTP inh: inactive; aDG glyco up: inactive; NR3A LBD binder: inactive

How did O=C(Nc1ccc(S(=O)(=O)Nc2ncccn2)cc1)c1cccc([N+](=O)[O-])c1 do in these assays?
MPTP inh: inactive; aDG glyco up: inactive

How did Cc1nc2cc(C(F)(F)F)ccc2n1CCNc1nc(-c2ccc(F)cc2)cs1 do in these assays?
MPTP inh: inactive; aDG glyco up: inactive; NR3A LBD binder: inactive; UPR CHOP act: inactive; UPR XBP1 act: inactive

What do the screens show for `Cc1ccc(NC2=C(NC(=O)c3ccccc3)C(=O)c3ccccc3C2=O)cc1Cl`?
MPTP inh: inactive; CHOP inh: inactive; aDG glyco up: inactive; NR3A LBD binder: 20; UPR CHOP act: inactive; UPR XBP1 act: inactive

Results for CC(C)Oc1cc2oc(=O)c3c(c2cc1Cl)CCC3 ?
MPTP inh: inactive; CHOP inh: 81.8; aDG glyco up: inactive; NR3A LBD binder: inactive; UPR CHOP act: inactive; UPR XBP1 act: inactive

How did CC1CCc2c(sc(NC(=O)Cn3cnc([N+](=O)[O-])n3)c2C(N)=O)C1 (stereo not given) do in these assays?
MPTP inh: inactive; CHOP inh: inactive; aDG glyco up: inactive; NR3A LBD binder: inactive; UPR CHOP act: inactive; UPR XBP1 act: inactive

How did NS(=O)(=O)c1ccc(CCNC(=O)C2CCC(CNS(=O)(=O)c3ccc(Br)s3)CC2)cc1 (stereo not given) do in these assays?
MPTP inh: inactive; CHOP inh: inactive; aDG glyco up: inactive; NR3A LBD binder: 12.8; UPR CHOP act: inactive; UPR XBP1 act: inactive

How did CC(C)(O)c1ccc2c(c1)CCC1C(C)(C(=O)O)CCCC21C (stereo not given) do in these assays?
MPTP inh: inactive; CHOP inh: inactive; aDG glyco up: inactive; NR3A LBD binder: inactive; UPR CHOP act: inactive; UPR XBP1 act: inactive

How did CC(NS(=O)(=O)c1ccc2c(c1)CC(C)N2C(=O)C1CC1)c1ccccc1 (stereo not given) do in these assays?
MPTP inh: inactive; aDG glyco up: inactive; NR3A LBD binder: inactive; UPR CHOP act: inactive; UPR XBP1 act: inactive

What do the screens show for `CN(C)c1ccc(N=Nc2cccc3ccoc23)cc1`?
MPTP inh: inactive; CHOP inh: inactive; aDG glyco up: inactive; NR3A LBD binder: 22.2; UPR CHOP act: inactive; UPR XBP1 act: inactive

How did Cc1cc(Oc2cccc3c2S(=O)(=O)N(C2CCCC2)CC(COCc2ccccc2)O3)cc(C)c1C (stereo not given) do in these assays?
MPTP inh: inactive; aDG glyco up: inactive; NR3A LBD binder: inactive

Results for COc1cc(OC)c(C#N)c(S(=O)(=O)Cc2ccccc2)c1 ?
MPTP inh: inactive; CHOP inh: inactive; aDG glyco up: inactive; NR3A LBD binder: 12; UPR CHOP act: inactive; UPR XBP1 act: inactive

Results for Cc1ccc(/C=C2\SC(=S)N(CCC(=O)NNC(=O)c3cccc(O)c3)C2=O)cc1 ?
MPTP inh: inactive; aDG glyco up: inactive; NR3A LBD binder: 24; UPR CHOP act: inactive; UPR XBP1 act: inactive

What do the screens show for `Cc1c(O)ccc(/C=N/Nc2ncccc2[N+](=O)[O-])c1O`?
MPTP inh: inactive; aDG glyco up: 5.8; NR3A LBD binder: inactive; UPR CHOP act: inactive; UPR XBP1 act: inactive

What do the screens show for `Cc1ccccc1NC(=O)CCc1nnc2ccc(N3CCC4(CC3)OCCO4)nn12`?
MPTP inh: inactive; aDG glyco up: inactive; NR3A LBD binder: inactive; UPR CHOP act: inactive; UPR XBP1 act: inactive

What do the screens show for `Cc1cccc2sc(NC(=O)CNS(=O)(=O)c3ccc(Br)s3)nc12`?
MPTP inh: inactive; CHOP inh: inactive; aDG glyco up: inactive; NR3A LBD binder: 10.7; UPR CHOP act: inactive; UPR XBP1 act: inactive

How did O=C(c1ccco1)n1nc(-c2cccnc2)nc1NCc1ccco1 do in these assays?
MPTP inh: inactive; CHOP inh: inactive; aDG glyco up: inactive; NR3A LBD binder: inactive; UPR CHOP act: inactive; UPR XBP1 act: inactive

Results for O=C(Nc1cc(S(=O)(=O)N2CCOCC2)ccc1O)c1ccc(NS(=O)(=O)c2ccc(Cl)s2)cc1 ?
MPTP inh: inactive; CHOP inh: inactive; aDG glyco up: inactive; NR3A LBD binder: 19; UPR CHOP act: inactive; UPR XBP1 act: inactive

Results for CCCCOc1ccc(C(=O)Nc2cc(C)c(OCC(=O)N3CCOCC3)c(C)c2)cc1 ?
MPTP inh: inactive; CHOP inh: inactive; aDG glyco up: inactive; NR3A LBD binder: inactive; UPR CHOP act: inactive; UPR XBP1 act: inactive

How did Cc1ccc(S(=O)(=O)NCC(=O)OC(C)C(=O)NC(=O)NC2CCCCC2)cc1C (stereo not given) do in these assays?
MPTP inh: inactive; aDG glyco up: inactive; NR3A LBD binder: inactive; UPR CHOP act: inactive; UPR XBP1 act: inactive

Results for CCO[C@H]1OC(C(=O)N2CCOCC2)=C[C@@H](c2coc3ccccc3c2=O)[C@@H]1CCCO ?
MPTP inh: inactive; CHOP inh: inactive; aDG glyco up: inactive; NR3A LBD binder: inactive; UPR CHOP act: inactive; UPR XBP1 act: inactive

How did COc1ccc(Cc2nnc(SCC(=O)NC3CCCC3)o2)cc1 do in these assays?
MPTP inh: inactive; CHOP inh: inactive; aDG glyco up: inactive; NR3A LBD binder: 19; UPR CHOP act: inactive; UPR XBP1 act: inactive

Results for Cc1sc2ncnc(N3CCC(C(=O)Nc4ccc(OC(F)F)c(Cl)c4)CC3)c2c1C ?
MPTP inh: inactive; aDG glyco up: inactive; NR3A LBD binder: 10; UPR CHOP act: inactive; UPR XBP1 act: inactive

What do the screens show for `O=C1C=C(c2cccc(CO)c2)C[C@@H](c2ccc(Cl)cc2)C1`?
MPTP inh: inactive; aDG glyco up: inactive; NR3A LBD binder: inactive; UPR CHOP act: inactive; UPR XBP1 act: inactive
